Measured values taken from ChEMBL document CHEMBL1124829, “Methylating agents as trypanocides” (1990).

Key:
Format in all cases: functional
Mus musculus [1] = assay: (§1) Mean life extension in mice bearing Trypanosoma rhodesiense, after ip administration at a dose of 0.2 mmol/kg; parameters: unit: days
In short: (§2)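 Female CD-1 mice, 6-8 weeks old, 25-35 g, infected ip with about 10^6 freshly isolated trypanosomes in PBSG. At day 3 post-infection they got a single ip dose, dissolved in 50 µL DMSO or in 0.5 mL PBSG adjusted to pH 7.4. Activity is the days of survival beyond vehicle-only controls, as the mean of 4 mice to the nearest day. Parasitemia was monitored to exclude toxic deaths.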

Mus musculus [2] = assay: Mean life extension in mice bearing Trypanosoma rhodesiense, after ip administration at 0.9 mmol/kg dose; in short: as §2
Mus musculus [3] = assay: Mean life extension in mice bearing Trypanosoma rhodesiense, after ip administration at a dose of 0.5 mmol/kg
Mus musculus [4] = assay: Mean life extension in mice bearing Trypanosoma rhodesiense, after ip administration at 0.4 mmol/kg dose
Mus musculus [5] = assay: Mean life extension in mice bearing Trypanosoma rhodesiense, after ip administration at 0.5 mmol/kg dose; in short: as §2
Mus musculus [6] = assay: Mean life extension was determined in mice bearing Trypanosoma brucei rhodesiense (YTAT 1.1) after administration of 0.2 mmol/kg per dose
In short: (§3)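 Female CD-1 mice, 6-8 weeks old, were infected ip with about 10^6 cells in PBSG. When parasitemia reached about 10^8 cells/mL they got a single 0.2 mmol/kg dose in DMSO. The result is days survived beyond DMSO-only controls, as the mean of 4 animals to the nearest day with SE. Survival of 30 days or more was counted as cure.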

Mus musculus [7] = assay: Mean life extension was determined in mice bearing Trypanosoma equiperdum (1559), after administration of 0.2 mmol/kg per dose; in short: as §3
Mus musculus [8] = assay: Mean life extension was determined in mice bearing Trypanosoma brucei gambiense (TxTAT 1.0), after administration of 0.2 mmol/kg per dose; in short: as §3
Mus musculus [9] = assay: Mean life extension was determined in mice bearing Trypanosoma brucei (M110) after administration of 0.2 mmol/kg per dose; in short: as §3
Mus musculus [10] = assay: Mean life extension was determined in mice bearing Trypanosoma evansi (SN) after administration of 0.2 mmol/kg per dose; in short: as §3
Mus musculus [11] = assay: Mean life extension was determined in mice bearing Trypanosoma evansi (SAK), after administration of 0.2 mmol/kg per dose; in short: as §3
Mus musculus [12] = assay: as §1; in short: as §2

Structure (SMILES): COc1ccc(S(=O)(=O)NN(C)S(C)(=O)=O)cc1
- Mean life extension (Mus musculus [1]): 4

Structure (SMILES): CCOS(=O)(=O)OCC [SULFURIC ACID DIETHYL ESTER]
- Mean life extension (Mus musculus [1]): 0

Structure (SMILES): O=S(=O)(NNS(=O)(=O)c1ccccc1)c1ccccc1
- Mean life extension (Mus musculus [1]): 0

Structure (SMILES): CNNCc1ccc(C(=O)NC(C)C)cc1 [PROCARBAZINE]
- Mean life extension (Mus musculus [2]): >30
- Mean life extension (Mus musculus [1]): 5

Structure (SMILES): CNNC.Cl.Cl
- Mean life extension (Mus musculus [1]): 4

Structure (SMILES): CN(NS(=O)(=O)c1ccccc1)S(=O)(=O)c1ccccc1
- Mean life extension (Mus musculus [1]): 5

Structure (SMILES): CNN.Cl.Cl
- Mean life extension (Mus musculus [3]): 1

Structure (SMILES): COS(C)(=O)=O [METHANESULFONIC ACID METHYL ESTER]
- Mean life extension (Mus musculus [1]): 1

Structure (SMILES): CN(N=O)C(N)=O [N-METHYL-N-NITROSUREA]
- Mean life extension (Mus musculus [4]): >30
- Mean life extension (Mus musculus [1]): 8

Structure (SMILES): Cl.Cl.NN [HYDRAZINE DIHYDROCHLORIDE]
- Mean life extension (Mus musculus [3]): 0

Structure (SMILES): CN(C)/N=N/c1[nH]cnc1C(N)=O [DACARBAZINE]
- Mean life extension (Mus musculus [5]): >30
- Mean life extension (Mus musculus [1]): 6

Structure (SMILES): CN(NS(C)(=O)=O)S(C)(=O)=O
- Mean life extension (Mus musculus [6]): 12
- Mean life extension (Mus musculus [7]): 12
- Mean life extension (Mus musculus [8]): 13
- Mean life extension (Mus musculus [9]): 11
- Mean life extension (Mus musculus [10]): 12
- Mean life extension (Mus musculus [11]): >30
- Mean life extension (Mus musculus [1]): 12

Structure (SMILES): CN(NC(=O)c1ccccc1)C(=O)c1ccccc1
- Mean life extension (Mus musculus [1]): 0

Structure (SMILES): COS(=O)(=O)OC [SULFURIC ACID DIMETHYL ESTER]
- Mean life extension (Mus musculus [1]): 3

Structure (SMILES): CN(N=O)C(=O)N[C@@H](C=O)[C@@H](O)[C@H](O)[C@H](O)CO [STREPTOZOCIN]
- Mean life extension (Mus musculus [12]): 4

Structure (SMILES): CCNNCC.Cl.Cl
- Mean life extension (Mus musculus [1]): 0
